In this test the target is T1, OR51B5 (Homo sapiens) (UniProt Q9H339).
T1 sequence (whole entry): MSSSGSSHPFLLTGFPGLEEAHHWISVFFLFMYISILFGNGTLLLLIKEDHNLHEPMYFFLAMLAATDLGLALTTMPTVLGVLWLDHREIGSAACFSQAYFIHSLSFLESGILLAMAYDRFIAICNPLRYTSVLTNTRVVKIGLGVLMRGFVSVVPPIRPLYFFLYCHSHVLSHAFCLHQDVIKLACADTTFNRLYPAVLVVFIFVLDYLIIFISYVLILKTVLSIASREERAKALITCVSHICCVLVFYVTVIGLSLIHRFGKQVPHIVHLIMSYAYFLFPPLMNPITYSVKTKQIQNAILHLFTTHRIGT
The settings on record: stereoisomer not certain. In a few lines: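 Each entry records the cell line, G-protein, co-transfected protein and tags used. Methods varied with the source, often transient luciferase assays in mammalian cell lines. A receptor–molecule pair is called responsive (active) if the original authors judged its signal statistically different from baseline and non-responsive (inactive) otherwise.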

Molecules are shown by their SMILES.

The source of these data is the M2OR odorant receptor database.

On to `CCCCCCCCCCCCCC(=O)OC`, for which the “odorant receptor agonist call” value was “inactive”.

Regarding `CC(C)=CCCC(C)=CCCC(C)=CCO`, the “odorant receptor agonist call” value was “active”.

Consider `CCCCCCCCCCCCCCCC(=O)OC`, for which the “odorant receptor agonist call” value was “inactive”.
